Where a SMILES comes first, the peptide text is derived from it. [ ]: non-standard residue; d: D form. Nva = CCC[C@H](N)C(=O)O
Tests used:
CDAHFD-fed mice [1] = assay: CDAHF diet-induced mouse model of MASH; format: in vivo, C57BL/6N mice; settings: 30 mg/kg/day oral dosing; Figure 2c-g
Outline: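 Male C57BL/6N mice, 8 weeks old, fed a choline-deficient, low-methionine high-fat diet (60 kcal% fat) for 12 weeks. From week 3, obeticholic acid 30 mg/kg was given daily by oral gavage in 0.5% CMC/0.01% Tween-80 for 9 weeks. Vehicle-treated chow-fed mice served as negative controls (n=10/group). End-of-treatment read-outs were serum ALT/AST by commercial kits, liver weight, hepatic TG and H&E NAS scoring.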

CDAHFD-fed mice [2] = assay: Hepatic fibrosis in CDAHF mouse model; format: in vivo, C57BL/6N mice; settings: 30 mg/kg daily oral; Figure 3a-c
liver of CDAHFD-fed mice = assay: Hepatic gene expression in CDAHF mouse model; format: in vivo, C57BL/6N mice; settings: RT-qPCR, 30 mg/kg oral
[3] = system: human induced pluripotent stem (iPS) cell-derived hepatocytes; assay: MTT cytotoxicity assay; format: cell-based; settings: ALY688 0.5 to 2000 nM, globular adiponectin 1 μg/mL; 4 and 24 h; Figure S1A
Outline: (§1)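 iPS cell-derived human hepatocytes were exposed to test compound at 0.5, 1, 100, 500, 1000, 1500 and 2000 nM, to globular adiponectin 1 μg/mL, or to H₂O₂ 500 μM for 4 and 24 h. Viability was quantified by MTT formazan per manufacturer. Experiments were repeated at least three times; mean ± SEM.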

[4] = system: human induced pluripotent stem (iPS) cell-derived hepatocytes; assay: LDH release cytotoxicity assay; format: cell-based; settings: ALY688 0.5 to 2000 nM, globular adiponectin 1 μg/mL; 4 and 24 h; Figure S1B
Outline: as §1, with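 “Cytotoxicity” for “Viability”, “quantified as LDH release” for “quantified”, “kit” for “MTT formazan”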

[5] = Pharmacokinetic study after single s.c. injection; format: in vivo, Sprague-Dawley rats; settings: male, Sprague-Dawley, rat, plasma, sc, 10 mg/kg
Outline: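 Male adult Sprague–Dawley rats (two per cage, 22–24°C, 12-h light cycle) received a single s.c. dose of 10 mg/kg. Plasma peptide was measured by LC–MS/MS. PK parameters were computed with values below LLOQ set to zero.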

STAM mice = assay: STAM; format: in vivo, C57BL/6N mice
Outline: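 Male C57BL/6N mice received 200 μg streptozotocin s.c. at 2 days after birth and were fed HFD (57 kcal% fat) from week 4 to week 9. From week 6 to week 9, mice received saline vehicle or test compound at 0.5 or 5 mg/kg/day, by daily s.c. injection or s.c. osmotic pump (0.25 μL/h); n=6/group. Read-outs were body weight during treatment, and terminal plasma ALT/AST (dry-chemistry analyser) and liver weight. Unpaired two-sided t-test.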

[6] = cited from earlier work
[7] = system: mice with TAA-induced liver injury / CCl4-induced liver fibrosis; settings: cited from earlier work
[8] = continuous infusion, high dose 5 mg/kg/day, vs control mice

Row | half-life [5] [min] | SMILES | Effect on alleviating MASH (CDAHFD-fed mice [1]) | Hepatic fibrosis by histological examination (CDAHFD-fed mice [2]) | Hepatic expression of fatty acid oxidation genes (Acot1, Acox1, Cyp4a12) (liver of CDAHFD-fed mice; Figure 4e) | Hepatic expression of fibrosis-related genes (Tgfβ, Col1a1, Timp1) (liver of CDAHFD-fed mice; Figure 4f) | Expression of MASH-induced inflammatory genes (liver of CDAHFD-fed mice; Figure 4g) | Cytotoxicity, MTT assay [3] | Cytotoxicity, LDH release assay [4] | Body weight during the treatment period (STAM mice; 0.5 or 5 mg/kg/day, daily s.c. or osmotic pump, Figure 1b) | Serum ALT level (STAM mice; [8]) | Serum AST level (STAM mice; [8]) | Serum ALT and AST levels (STAM mice; daily s.c. injection, 0.5 or 5 mg/kg/day, vs vehicle) | Stability in mouse plasma [6] | Effect against TAA-induced liver injury and CCl4-induced liver fibrosis [7]
1 | – | CC[C@H]1[C@@H](O)[C@@H]2[C@H](CC[C@]3(C)[C@@H]([C@H](C)CCC(=O)O)CC[C@@H]23)[C@@]2(C)CC[C@@H](O)C[C@@H]12 [OCA, obeticholic acid] | did not show beneficial effects | protective effects against hepatic fibrosis | restored | appeared to reduce the expression of most of these fibrotic genes, although without statistical significance | failed to reverse | – | – | – | – | – | – | – | –
2 | 27 | CCC[C@H](NC(=O)[C@@H]1CCCN1C(=O)[C@@H](NC(=O)[C@H](N)CC(N)=O)[C@@H](C)CC)C(=O)N[C@@H](CC(C)C)C(=O)N[C@@H](Cc1ccc(O)cc1)C(=O)N[C@H](CO)C(=O)N[C@@H](Cc1ccccc1)C(=O)N[C@@H](C)C(=O)N[C@H](CO)C(N)=O [ALY688] (H-[dN]IP[Nva]LY[dS]FA[dS]-NH2; N-terminus and C-terminus assumed) | – | – | – | – | – | No toxicity | No toxicity | did not induce change in body weight | slightly lower levels of ALT without statistical significance | significantly reduced | did not affect | good stability | liver protective effects

From paper PMC11157418 (Clinical and Translational Science, 2024)
